Calls of active or inactive are those of the source. The calls are words filed in the database; no cut-off is given here.
What was measured:
KB = assay: Cytotoxicity against human KB cells after 3 to 5 days by MTT assay; type: functional, cell-based
Hepatocyte [1] = assay: Antioxidant activity against tert-butyl hydroperoxide-induced oxidative stress in Sprague-Dawley rat hepatocytes at 100 uM after 24 hrs by lactate dehydrogenase assay; type: functional, cell-based
Method in brief: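 Primary rat hepatocyte cultures pretreated with compounds for 24 h, compounds removed, then exposed to tert-butyl hydroperoxide; cell damage read as lactate dehydrogenase leakage into culture medium; mean ± SEM, n = 4.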

Liver [2] = assay: Antioxidant activity in BALB/c mouse liver microsomes assessed as inhibition of free radical-induced lipid peroxidation after 60 mins; type: functional, Microsome; settings: 1 h
Method in brief: (§1)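 Mouse liver microsomes subjected to free radical-induced lipid peroxidation; formation of lipid peroxides measured with compounds over a concentration range, IC50 derived; mean ± SEM, n = 4.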

Hepatocyte [3] = assay: Cytotoxicity against rat hepatocytes upto 100 uM after 48 hrs; type: cell-based
Method in brief: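 Primary cultured rat hepatocytes incubated with compounds up to 100 µM for 48 h to check cytotoxicity.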

[4] = Antioxidant activity assessed as superoxide radical anion scavenging activity; type: functional
Method in brief: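 In vitro superoxide scavenging: superoxide generated by phenazine methosulfate–NADH system, detected as reduced nitroblue tetrazolium absorbance at 560 nm; dose–response used to derive IC50.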

Liver [5] = assay: Antioxidant activity in BALB/c mouse liver microsomes assessed as complete inhibition of free radical-induced lipid peroxidation at 20 uM after 60 mins; type: functional; settings: Microsome; method in brief: as §1
Liver [6] = assay: Antioxidant activity in BALB/c mouse liver microsomes assessed as complete inhibition of free radical-induced lipid peroxidation at 40 uM after 60 mins; type: functional; settings: Microsome; method in brief: as §1

Compound	IC50 (Liver [2])	IC50 [4]	Activity (KB)	Activity (Hepatocyte [1])	Activity (Hepatocyte [3])	Activity (Liver [5])	Activity (Liver [6])
COc1cc(CCC(O)CC(=O)CCc2cc(O)c(O)c(OC)c2)ccc1O (stereo not given)	–	–	Not toxic	–	Non-toxic	–	–
COc1cc(CCC(=O)CC(O)CCc2cc(O)c(O)c(OC)c2)ccc1O (stereo not given)	–	–	Not toxic	–	Non-toxic	–	–

Further lines, with some results ahead:

IC50 (Liver [2])	IC50 [4]	Compound	Activity (KB)	Activity (Hepatocyte [1])	Activity (Hepatocyte [3])	Activity (Liver [5])	Activity (Liver [6])
17.1 µM	36.4 µM	COc1cc(CCC(=O)CC(O)CCc2ccc(O)c(O)c2)ccc1O (stereo not given)	Not toxic	Active	Non-toxic	Active	–
21.9 µM	39.9 µM	COc1cc([C@@H]2C[C@@H](O)C[C@H](CCc3ccc(O)c(O)c3)O2)cc(O)c1O	Not toxic	Active	Non-toxic	–	Active
27.9 µM	48.1 µM	COc1cc([C@@H]2C[C@H](O)C[C@H](CCc3ccc(O)cc3)O2)cc(O)c1O	–	Active	–	–	Active
